Only some compounds are listed: those with a hit (about 1.5% of all), similar ones and a draw of the others.
SENP1 inh: blocks the human SENP1 SUMO protease catalytic domain | Q9P0U3 | recombinant SENP1 catalytic domain, CyPet-SUMO1-YPet FRET cleavage | inhibition, % at 10 µM | 360,000 tested, 0.21% active;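 active = inhibition at least 30% at 10 µM, raw YFP signal under a set limit, fluorescence ratio 0.5 to 1.5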;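 also: 0% = enzyme with DMSO and 100% = no enzyme wells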
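Test system: hSENP1 catalytic domain, recombinant; Amount: 20 pM final SENP1 enzyme; Medium: Tris pH 8 buffer plus EDTA, NaCl, BME, BSA, NP40, catalase; Schedule: 50 min enzyme reaction, room temperature, light-protected; Technique: FRET fluorescence in CFP and YFP emission channels; Controls: no-enzyme wells low, DMSO-plus-enzyme wells high control.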
Myeloid diff 2: myeloid differentiation induction | calls only at 10 µM | 360,000 tested, 1% active | ER-HoxA9 myeloid progenitors, lysozyme-GFP differentiation, flow cytometry | AID 624256;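 active = normalized GFP-positive differentiation at or above the plate's own cutoff, the solvent-only control mean plus 3 SD; inconclusive = no clear call, values can overlap the other calls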;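 also: cells exposed to compound for four days before flow analysis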
Platelet DG rel: modulates dense granule release in human platelets; inhibition, %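 (compounds screened at 7.5 µM in platelet-rich plasma)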; human platelet-rich plasma, SFLLRN dense granule ATP release, luminescence; 300,000 tested, 0.22% active;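 active = mean replicate score, as percent of positive control, at or above 50; inconclusive = mean below 50 but at least one replicate at or above 50; inactive = mean and every replicate below 50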
VLA-4 inh: inhibition in a human VLA-4 binding assay | P13612 | VLA-4 expressing cells, ligand binding flow cytometry | inhibition, % (about 7 µM as worked out from the volumes in the protocol) | 330,000 tested, 0.2% active | AID 2557; in the data active = inhibition above about 50%
Target sequence (P13612 whole entry, looked up): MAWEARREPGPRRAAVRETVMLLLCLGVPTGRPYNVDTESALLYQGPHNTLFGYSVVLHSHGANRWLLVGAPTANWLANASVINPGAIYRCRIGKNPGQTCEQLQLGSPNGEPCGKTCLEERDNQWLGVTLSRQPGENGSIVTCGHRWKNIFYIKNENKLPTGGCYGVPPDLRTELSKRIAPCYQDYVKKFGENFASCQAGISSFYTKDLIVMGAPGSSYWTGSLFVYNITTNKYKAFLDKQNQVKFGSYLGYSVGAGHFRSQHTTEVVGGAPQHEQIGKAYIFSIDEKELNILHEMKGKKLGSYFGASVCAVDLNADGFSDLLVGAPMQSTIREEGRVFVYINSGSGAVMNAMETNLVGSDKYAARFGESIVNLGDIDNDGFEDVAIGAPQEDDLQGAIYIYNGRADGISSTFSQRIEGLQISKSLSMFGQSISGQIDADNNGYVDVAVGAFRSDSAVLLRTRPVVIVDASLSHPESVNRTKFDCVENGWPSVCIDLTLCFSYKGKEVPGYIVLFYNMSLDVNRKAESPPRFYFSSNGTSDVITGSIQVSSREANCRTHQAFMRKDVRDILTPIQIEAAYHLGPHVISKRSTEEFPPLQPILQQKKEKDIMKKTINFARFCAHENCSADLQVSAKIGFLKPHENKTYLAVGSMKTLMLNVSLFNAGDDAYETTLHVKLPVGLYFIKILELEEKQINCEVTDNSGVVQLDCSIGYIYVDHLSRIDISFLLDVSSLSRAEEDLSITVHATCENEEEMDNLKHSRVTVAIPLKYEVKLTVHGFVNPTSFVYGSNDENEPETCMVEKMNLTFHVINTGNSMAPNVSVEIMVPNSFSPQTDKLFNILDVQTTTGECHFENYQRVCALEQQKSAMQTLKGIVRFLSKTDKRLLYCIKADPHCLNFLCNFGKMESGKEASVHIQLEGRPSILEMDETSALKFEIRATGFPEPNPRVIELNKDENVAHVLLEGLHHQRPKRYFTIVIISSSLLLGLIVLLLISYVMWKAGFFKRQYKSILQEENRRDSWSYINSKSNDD
* marks the source's active call; other numbers are inactive results; ! = not active in a repeat.

Screening CCSc1nc(COC(=O)NC)c(COC(=O)NC)n1C returned SENP1 inh 4 and Myeloid diff 2 active.
For CCCCC(CC)CN1CN(CC(CC)CCCC)CC(C)(N)C1 (stereo not given) the results were SENP1 inh 1 and Myeloid diff 2 inactive.
`OCCN1CCN(CC(O)COc2ccc(Cl)cc2)CC1` (stereo not given) gave SENP1 inh 0, Myeloid diff 2 inactive, Platelet DG rel 50* and VLA-4 inh 10.
Cc1sc(NC(=S)NC(=O)c2ccccc2)c(C#N)c1C was read as SENP1 inh 1, Myeloid diff 2 inactive, Platelet DG rel -1 and VLA-4 inh -1.
`CCOC(=O)C1=CN(Cc2cccc(-c3ccc(F)cc3)c2)S(=O)(=O)N(C)C1C` (stereo not given) gave SENP1 inh 1 and Myeloid diff 2 inactive.
`NC(=O)c1ccsc1NC(=O)c1ccc(S(=O)(=O)N2CCCc3ccccc32)cc1` gave SENP1 inh 0, Myeloid diff 2 inactive, Platelet DG rel 6 and VLA-4 inh 13.
`COC(=O)C1=C(C)NC(C)=C(C(=O)OC)C1C(=O)OCC(=O)c1ccc(Br)cc1` gave SENP1 inh -3, Myeloid diff 2 inactive and VLA-4 inh 7.
Screening OC(CN1CCNCC1)Cn1ccc2ccccc21 (stereo not given) returned Platelet DG rel 3 and VLA-4 inh -9.
Screening C[C@@H]1CN([C@@H](C)CO)S(=O)(=O)c2ccc(Br)cc2O[C@H]1CN(C)C(=O)c1ccccc1F returned SENP1 inh -2 and Myeloid diff 2 inactive.
CCOc1cc(/C=N/NC(N)=O)cc(Br)c1OCC(=O)Nc1ccccc1C was read as SENP1 inh 3, Myeloid diff 2 inactive, Platelet DG rel 98* and VLA-4 inh -10.
Screening COC(=O)c1ccc(/C=C/c2c(-c3ccsc3)oc3ccc(N4CCOCC4)cc23)cc1 returned SENP1 inh 5, Myeloid diff 2 inactive, Platelet DG rel 3 and VLA-4 inh 8.
Cc1nn(CC(=O)NC(=O)NC2CCCC(C)C2C)c(=O)c(C#N)c1C (stereo not given) was read as SENP1 inh -1, Myeloid diff 2 inactive, Platelet DG rel 8 and VLA-4 inh 13.
Screening O=C(O)c1ccc(N/N=C/C=C/c2ccc([N+](=O)[O-])o2)cc1 returned SENP1 inh 78*, Myeloid diff 2 inactive, Platelet DG rel 0 and VLA-4 inh -42.
Screening Cc1cc(C)n(CC(C)NCc2cn[nH]c2-c2cccc3ccccc23)n1 (stereo not given) returned SENP1 inh -8, Myeloid diff 2 inactive, Platelet DG rel -4 and VLA-4 inh 21.
Screening CCN1C(=O)Nc2cccc3cccc1c23 returned SENP1 inh -18, Myeloid diff 2 inactive, Platelet DG rel 59* and VLA-4 inh -4.
Cc1ccc(-c2nnn(CC(=O)N(CC(=O)NC(C)C)c3cnc4ccccc4c3)n2)o1 was read as SENP1 inh -19, Myeloid diff 2 inactive, Platelet DG rel -6 and VLA-4 inh 2.
`CNc1ccc(C(=O)N2CCN(S(=O)(=O)c3ccc4c(c3)OCCCO4)CC2)cc1[N+](=O)[O-]` gave SENP1 inh 4, Myeloid diff 2 active, Platelet DG rel 1 and VLA-4 inh 12.
Screening COc1ccc(N2C(=O)CC(Sc3nnnn3-c3ccc(F)cc3)C2=O)cc1 (stereo not given) returned SENP1 inh 3, Myeloid diff 2 inactive, Platelet DG rel 20 and VLA-4 inh -6.
Screening CC(=O)Nc1cc(-c2cccc(C(=O)NCCO)c2)cn2c(-c3cccc(C(F)(F)F)c3)cnc12 returned SENP1 inh -7 and Myeloid diff 2 inactive.
Screening Cc1nc(-n2nnc3cc(C)c(C)cc32)c2c3c(sc2n1)CCCC3 returned SENP1 inh -2, Myeloid diff 2 active, Platelet DG rel 3 and VLA-4 inh -8.
COCOCCn1cc(CN2CCS(=O)(=O)N(Cc3ccc(-c4ccc(OC)c(OC)c4)cc3)C(CC(C)C)C2=O)nn1 (stereo not given) was read as SENP1 inh -2 and Myeloid diff 2 inactive.
CCOC(=O)C1C2C=CC3(CN(c4ccccc4CC)C(=O)C13)O2 (stereo not given) was read as SENP1 inh 2, Myeloid diff 2 inactive, Platelet DG rel 2 and VLA-4 inh 4.
Screening COc1ccc(CCC(=O)OCc2csc(CC(=O)Nc3ccccc3C)n2)cc1 returned SENP1 inh -15, Myeloid diff 2 active, Platelet DG rel -3 and VLA-4 inh 10.
For Cc1cccc(N2CCN(C(=O)c3cc4c(=O)n(C)c5ccccc5c4n3C)CC2)c1C the results were SENP1 inh -2, Myeloid diff 2 active, Platelet DG rel -10 and VLA-4 inh 3.
`N#Cc1sc2nc(-c3cccs3)cc(-c3ccc(F)cc3)c2c1N` gave SENP1 inh -27, Myeloid diff 2 active, Platelet DG rel -10 and VLA-4 inh -13.
Screening Cc1cccc(C(=O)OCC(=O)c2ccc(CC(=O)N3CCOCC3)s2)c1C returned SENP1 inh -36, Myeloid diff 2 inactive and VLA-4 inh -7.
Screening Cc1ccc(CSc2nnc(-c3cccnc3)n2N)cc1 returned SENP1 inh -3, Myeloid diff 2 inactive, Platelet DG rel -3 and VLA-4 inh 27.
CC(CCc1ccccc1)NC(=O)CNC(=O)N1CC(=O)Nc2ccccc21 (stereo not given) was read as SENP1 inh 0, Myeloid diff 2 inactive, Platelet DG rel -1 and VLA-4 inh 13.
CCOC(=O)c1ccc(NC(=O)CCc2ccc(C)o2)cc1 was read as SENP1 inh -2, Myeloid diff 2 inactive, Platelet DG rel 62* and VLA-4 inh 1.
CCCCNc1ccc2c3c(cccc13)C(=O)N(CCCC)C2=O was read as SENP1 inh -32, Myeloid diff 2 active and Platelet DG rel 1.
CC(C)Nc1ncnc2c1ncn2[C@H]1CN(Cc2ccccc2)C[C@@H](CO)O1 was read as SENP1 inh 1 and Myeloid diff 2 inactive.
For Cc1cc(=O)[nH]c(N=N/C(=N/Nc2ccc(O)cc2)c2ccccc2)n1 the results were SENP1 inh 48*, Myeloid diff 2 inactive, Platelet DG rel inconclusive and VLA-4 inh -8.
`CSc1ccccc1NC(=O)COc1nsnc1N1CCOCC1` gave SENP1 inh 0, Myeloid diff 2 active, Platelet DG rel 1 and VLA-4 inh 1.
Screening Cc1cccc(/C=C/c2onc(C)c2[N+](=O)[O-])n1 returned Platelet DG rel -7 and VLA-4 inh 9.
`CCOc1ccc(S(=O)(=O)n2nc(C)cc2C)cc1` gave SENP1 inh 3, Myeloid diff 2 inactive, Platelet DG rel -6 and VLA-4 inh 3.
CNc1c2c(nn1C)CCCC2 was read as SENP1 inh 2, Myeloid diff 2 active!, Platelet DG rel -9 and VLA-4 inh 11.
Screening Cc1ccc(S(=O)(=O)C[C@@H]2OC3CCCCC3N2S(=O)(=O)c2ccc(C)cc2)cc1 (stereo not given in full) returned SENP1 inh 4 and Myeloid diff 2 inactive.
`CN(C)c1ccc(/C=C2\C(=N)N3N=C(CC(=O)N4CCCCC4)SC3=NC2=O)cc1` gave SENP1 inh -22, Myeloid diff 2 active, Platelet DG rel 2 and VLA-4 inh -2.

Screening data as filed in PubChem.
